Source: publication PMC5848258 (Clinical Infectious Diseases: An Official Publication of …, 2017)
Marks after values point to notes of the source that are not given here.

Experiments:
HIV-1 subtype B [1] = test: Change in plasma HIV-1 RNA, GSK3532795 monotherapy for 10 days; assay type: in vivo, human
Procedure, shortened: (§1)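 HIV-1-infected adults aged 18–55 with plasma HIV-1 RNA ≥5000 copies/mL and CD4+ count ≥200 cells/µL, PI- and MI-naive, were randomized 4:1 to test compound or placebo, double-blind. Dosing was once daily by oral suspension after a ≥10-hour fast for 10 days: part A subtype B, 5–120 mg; part C subtype C, 40 or 120 mg. Plasma HIV-1 RNA was measured by real-time PCR at screening and on days 1–14, 17, 19 and 24–26.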

HIV-1 subtype C = test: as above; assay type: in vivo, human; details: for Median of the maximum change from baseline in HIV-1 RNA / Median decline (baseline to day 11) in HIV-1 RNA: Part C
Procedure, shortened: as §1

[2] = Plasma pharmacokinetics of GSK3532795, part A; assay type: in vivo; details: human, oral
Procedure, shortened: (§2)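 The test compound was given as monotherapy by oral suspension after a ≥10-hour fast, once daily for 10 days (part A subtype B, 5–120 mg; part C subtype C, 40 or 120 mg). Serial blood samples were taken on days 1 and 10, with troughs on days 2, 4, 6 and 8. Plasma levels were measured by validated LC/MS and analysed noncompartmentally. Dose proportionality was assessed with a power model on log exposure versus log dose.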

[3] = Plasma pharmacokinetics of GSK3532795, part B; assay type: in vivo, human; details: for AUC increase compared with the same dose given as monotherapy: fed vs fasted monotherapy; for AUC / concentration at 24 h / Cmax / Tmax: human, plasma, oral; for AUC: AUCtau (%CV); for concentration at 24 h: C24 (%CV); for Cmax: Cmax (%CV); for Tmax: median (min–max)
Procedure, shortened: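 Male subtype B-infected subjects took the test compound (40 or 80 mg) once daily with atazanavir 400 mg, or with atazanavir/ritonavir 300 mg/100 mg. Dosing was open-label, as an oral suspension with breakfast, for 28 days. Serial samples were taken on days 1 and 10, with troughs on days 2, 4, 6 and 8. Plasma levels were measured by validated LC/MS and analysed noncompartmentally.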

[4] = Plasma pharmacokinetics of GSK3532795, part C; assay type: in vivo, human; details: for AUC / Cmax / Tmax: human, plasma, oral
Procedure, shortened: as §2

Safety assessments = assay type: in vivo, human; details: for Any AE / Deaths / Discontinuations due to AE(s) / Grade 3–4 related AEs / Laboratory abnormalities (grade 3–4) / Serious AEs: Parts A/C
Procedure, shortened: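 Over the 10-day once-daily oral monotherapy (test compound or placebo, double-blind, fasted) and follow-up, staff recorded vital signs, physical examination, laboratory measurements, ECG and adverse events. Adverse events were coded with MedDRA version 17.1. Investigators graded their severity and their relationship to study drug.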

HIV-1 subtype B [5] = test: Exposure–response relationship; assay type: in vivo, human; details: Part A
Procedure, shortened: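 Part A subjects received the test compound orally, fasted, once daily for 10 days. Plasma concentration at 24 hours on day 10 was measured by validated LC/MS. It was related to the maximum change from baseline in log10 HIV-1 RNA with a 3-parameter […] Emax model, Y = E0 + Emax*C/(EC50 + C).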

[6] = Solubility in aqueous media; assay type: physicochemical
[7] = healthy subjects; ref Bristol-Myers Squibb, data on file; cited from earlier work
[8] = cited from earlier work
HIV-1 = details: cited from earlier work
HIV-1 Gag = details: in vitro, compared with BVM; cited from earlier work
[9] = Part B, fed, 40 mg + ATV 300 mg + RTV 100 mg QD
[10] = Part B, fed, 40 mg + ATV 400 mg QD
[11] = Part B, fed, 80 mg + ATV 400 mg QD

Compound: C=C(C)[C@@H]1CC[C@]2(NCCN3CCS(=O)(=O)CC3)CC[C@]3(C)[C@H](CC[C@@H]4[C@@]5(C)CC=C(c6ccc(C(=O)O)cc6)C(C)(C)[C@@H]5CC[C@]43C)[C@@H]12 [GSK3532795]
- Decline in HIV-1 RNA (HIV-1 subtype B [1]; Part A, 20–120 mg QD dose groups): > 1 log10
- Plateau of decline in HIV-1 RNA (HIV-1 subtype B [1]; Part A, 40–120 mg QD dose groups): approximately 1.64 log10 copies/mL
- Median decline (baseline to day 11) in HIV-1 RNA (HIV-1 subtype B [1]; Part A, 40–120 mg QD, consistently from approximately day 7): > 1 log10 copies/mL
- Range of median of the maximum decline in HIV-1 RNA (HIV-1 subtype B [1]; Part A, 40–120 mg QD, in the presence of baseline Gag polymorphisms (n = 15)): −1.43 to −1.98 log10 copies/mL
- Median of the maximum change in HIV-1 RNA from baseline to study discharge on day 24 (HIV-1 subtype B [1]; Part A, across all GSK3532795 groups (5–120 mg QD)): −0.50 to −1.70 log10 copies/mL
- Median maximum decline in HIV-1 RNA (HIV-1 subtype B [1]; following 10 days of monotherapy in subtype B–infected subjects): 1.70 log10 copies/mL
- Decline in HIV-1 RNA (HIV-1 subtype C; 10 days of 40 mg or 120 mg QD monotherapy, subtype C–infected subjects with ≥1 of 3 Gag polymorphisms at baseline): > 1 log10
- Median of the maximum change from baseline in HIV-1 RNA (HIV-1 subtype C; 40 mg QD): −1.35 log10 copies/mL
- Median decline (baseline to day 11) in HIV-1 RNA (HIV-1 subtype C; 40 mg QD, observed after day 8): > 1 log10 copies/mL
- Median of the maximum change from baseline in HIV-1 RNA (HIV-1 subtype C; 120 mg QD): −1.26 log10 copies/mL
- Median decline (baseline to day 11) in HIV-1 RNA (HIV-1 subtype C; 120 mg QD, observed after day 10): > 1 log10 copies/mL
- Tmax [2]: 3 h
- half-life [2]: 30 to 35 h
- AUC ([2]; 5 mg): 2720 ng·h/mL
- Cmax ([2]; 5 mg): 171 ng/mL
- Tmax ([2]; 5 mg): 3 h
- concentration at 24 h ([2]; 5 mg): 81.6 ng/mL
- half-life ([2]; 5 mg): 32.7 h
- AUC ([2]; 10 mg): 5170 ng·h/mL
- Cmax ([2]; 10 mg): 337 ng/mL
- Tmax ([2]; 10 mg): 3 h
- concentration at 24 h ([2]; 10 mg): 139 ng/mL
- half-life ([2]; 10 mg): 33.1 h
- AUC ([2]; 20 mg): 11800 ng·h/mL
- Cmax ([2]; 20 mg): 705 ng/mL
- Tmax ([2]; 20 mg): 4 h
- concentration at 24 h ([2]; 20 mg): 326 ng/mL
- half-life ([2]; 20 mg): 29.7 h
- AUC ([2]; 40 mg): 23000 ng·h/mL
- Cmax ([2]; 40 mg): 1480 ng/mL
- Tmax ([2]; 40 mg): 3 h
- concentration at 24 h ([2]; 40 mg): 713 ng/mL
- half-life ([2]; 40 mg): 33.8 h
- AUC ([2]; 80 mg): 39300 ng·h/mL
- Cmax ([2]; 80 mg): 2470 ng/mL
- Tmax ([2]; 80 mg): 3 h
- concentration at 24 h ([2]; 80 mg): 1150 ng/mL
- half-life ([2]; 80 mg): 30 h
- AUC ([2]; 120 mg): 44200 ng·h/mL
- Cmax ([2]; 120 mg): 2810 ng/mL
- Tmax ([2]; 120 mg): 2.5 h
- concentration at 24 h ([2]; 120 mg): 1290 ng/mL
- half-life ([2]; 120 mg): 34.9 h
- Increase in exposures compared with the same dose given as monotherapy fasted ([3]; GSK3532795 + ATV alone in the fed state): up to 50%
- AUC increase compared with the same dose given as monotherapy ([3]; Part B, 40 mg + ATV alone): approximately 40%
- AUC increase compared with the same dose given as monotherapy ([3]; Part B, 80 mg + ATV alone): ~50%
- Exposures higher with ATV/RTV relative to administration with ATV alone ([3]; Part B, GSK3532795 40 mg): ~ 10%
- Increase in exposures between 40 mg and 80 mg ([3]; Part B, coadministered with ATV alone, fed): ~ 2 fold
- Tmax delay ([3]; Part B, with ATV ± RTV in the fed state): 1 to 2 h
- AUC [3, 9]: 34200 ng·h/mL
- AUC [3, 10]: 31400 ng·h/mL
- AUC [3, 11]: 59900 ng·h/mL
- concentration at 24 h [3, 9]: 1160 ng/mL
- concentration at 24 h [3, 10]: 1100 ng/mL
- concentration at 24 h [3, 11]: 2010 ng/mL
- Cmax [3, 9]: 1850 ng/mL
- Cmax [3, 10]: 1670 ng/mL
- Cmax [3, 11]: 3160 ng/mL
- Tmax [3, 9]: 5 h
- Tmax [3, 10]: 4.5 h
- Tmax [3, 11]: 4.5 h
- Increase in Cmax and AUCtau between 40 mg and 120 mg ([4]; Part C, monotherapy, less than dose-proportional): ~ 2 fold
- AUC ([4]; 40 mg): 25600 ng·h/mL
- Cmax ([4]; 40 mg): 1560 ng/mL
- Tmax ([4]; 40 mg): 3 h
- AUC ([4]; 120 mg): 54000 ng·h/mL
- Cmax ([4]; 120 mg): 3380 ng/mL
- Tmax ([4]; 120 mg): 3 h
- Any AE (Safety assessments; 5 mg QD (n=8)): 5 (62.5) n (%)
- Deaths (Safety assessments; 5 mg QD (n=8)): 0 n (%)
- Discontinuations due to AE(s) (Safety assessments; 5 mg QD (n=8)): 0 n (%)
- Grade 3–4 related AEs (Safety assessments; 5 mg QD (n=8)): 0 n (%)
- Laboratory abnormalities (grade 3–4) (Safety assessments; 5 mg QD (n=8)): 0 n (%)
- Serious AEs (Safety assessments; 5 mg QD (n=8)): 0 n (%)
- Any AE (Safety assessments; 10 mg QD (n=8)): 4 (50.0) n (%)
- Deaths (Safety assessments; 10 mg QD (n=8)): 0 n (%)
- Discontinuations due to AE(s) (Safety assessments; 10 mg QD (n=8)): 0 n (%)
- Grade 3–4 related AEs (Safety assessments; 10 mg QD (n=8)): 0 n (%)
- Laboratory abnormalities (grade 3–4) (Safety assessments; 10 mg QD (n=8)): 0 n (%)
- Serious AEs (Safety assessments; 10 mg QD (n=8)): 0 n (%)
- Any AE (Safety assessments; 20 mg QD (n=8)): 4 (50.0) n (%)
- Deaths (Safety assessments; 20 mg QD (n=8)): 0 n (%)
- Discontinuations due to AE(s) (Safety assessments; 20 mg QD (n=8)): 0 n (%)
- Grade 3–4 related AEs (Safety assessments; 20 mg QD (n=8)): 0 n (%)
- Laboratory abnormalities (grade 3–4) (Safety assessments; 20 mg QD (n=8)): 0 n (%)
- Serious AEs (Safety assessments; 20 mg QD (n=8)): 0 n (%)
- Any AE (Safety assessments; 40 mg QD (n=16)): 8 (50.0) n (%)
- Deaths (Safety assessments; 40 mg QD (n=16)): 0 n (%)
- Discontinuations due to AE(s) (Safety assessments; 40 mg QD (n=16)): 0 n (%)
- Grade 3–4 related AEs (Safety assessments; 40 mg QD (n=16)): 0 n (%)
- Laboratory abnormalities (grade 3–4) (Safety assessments; 40 mg QD (n=16)): 0 n (%)
- Serious AEs (Safety assessments; 40 mg QD (n=16)): 0 n (%)
- Any AE (Safety assessments; 80 mg QD (n=8)): 7 (87.5) n (%)
- Deaths (Safety assessments; 80 mg QD (n=8)): 0 n (%)
- Discontinuations due to AE(s) (Safety assessments; 80 mg QD (n=8)): 0 n (%)
- Grade 3–4 related AEs (Safety assessments; 80 mg QD (n=8)): 0 n (%)
- Laboratory abnormalities (grade 3–4) (Safety assessments; 80 mg QD (n=8)): 0 n (%)
- Serious AEs (Safety assessments; 80 mg QD (n=8)): 0 n (%)
- Any AE (Safety assessments; 120 mg QD (n=15)): 10 (66.6) n (%)
- Deaths (Safety assessments; 120 mg QD (n=15)): 0 n (%)
- Discontinuations due to AE(s) (Safety assessments; 120 mg QD (n=15)): 0 n (%)
- Grade 3–4 related AEs (Safety assessments; 120 mg QD (n=15)): 0 n (%)
- Serious AEs (Safety assessments; 120 mg QD (n=15)): 0 n (%)
- Laboratory abnormalities (grade 3–4) (Safety assessments; 120 mg QD (n=15), grade 3 transient neutropenia reported as related to GSK3532795): 1 (6.7)^c n (%)
- Cases of hyperbilirubinemia (Safety assessments; during GSK3532795 monotherapy): no cases
- Predicted maximum decline in HIV-1 RNA from baseline (HIV-1 subtype B [5]; Emax model): approximately 1.7 log10 copies/mL
- C24 at which apparent response plateau was achieved (HIV-1 subtype B [5]; steady-state C24 vs maximum change in HIV-1 RNA): ≥ 500 ng/mL
- solubility [6]: < 1 µg/mL
- Half-life (T1/2) [7]: approximately 35 hours
- Human serum binding [8]: 86%
- EC50 shift in the presence of serum (HIV-1): 5.4 fold
- Effect when combined with other antiretrovirals, including integrase inhibitors (HIV-1; in vitro studies): additive
- Binding to HIV-1 Gag (HIV-1 Gag): binds reversibly to HIV-1 Gag with greater affinity than BVM

Compound: C=C(C)[C@@H]1CC[C@]2(C(=O)O)CC[C@]3(C)[C@H](CC[C@@H]4[C@@]5(C)CC[C@H](OC(=O)CC(C)(C)C(=O)O)C(C)(C)[C@@H]5CC[C@]43C)[C@@H]12 [BVM, 3-o-(3’,3’-dimethylsuccinyl)betulinic acid, reference compound]
- Protein binding [8]: > 99%
